Assay results as given in ChEMBL document CHEMBL1156597, “Structure-activity relationship of kahalalide F synthetic analogues” (J Med Chem, 2008).

Experiments:
LoVo [1] = experiment: Cytotoxicity against human doxorubicin resistant LoVo cells after 48 hrs by SRB assay; format: functional; conditions: for CC50: read-out: LC50 (the source's name)
Outline: (§1)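 Cells grown in RPMI 1640 with 10% FBS and penicillin/streptomycin at 37 °C and 5% CO₂, trypsinized, then seeded at 5 × 10³/well. After 18 h drug-free attachment, samples in DMSO/EtOH/PBS (0.5:0.5:99) were added for 48 h continuous exposure. Cells were fixed with cold TCA (1 h, 4 °C) and stained with SRB (10 min). Tris-solubilized stain read at 490 nm. Triplicate wells, mean ± SD; GI₅₀ derived.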

LoVo [2] = experiment: Cytotoxicity against human LoVo cells after 48 hrs by SRB assay; format: functional; conditions: for CC50: read-out: LC50 (the source's name)
K562 = experiment: Cytotoxicity against human K562 cells after 48 hrs by SRB assay; format: functional; conditions: K562, 48 h; for CC50: read-out: LC50 (the source's name); outline: as §1
HeLa = experiment: Cytotoxicity against human HeLa cells after 48 hrs by SRB assay; format: functional; conditions: for CC50: read-out: LC50 (the source's name); outline: as §1
HT-29 = experiment: Cytotoxicity against human HT29 cells after 48 hrs by SRB assay; format: functional, cell-based; conditions: Homo sapiens, HT-29, 48 h; for CC50: read-out: LC50 (the source's name); outline: as §1
A549 = experiment: Cytotoxicity against human A549 cells after 48 hrs by SRB assay; format: functional, cell-based; conditions: Homo sapiens, A549, 48 h; for GI50: read-out: GI50; outline: as §1
[3] = Cytotoxicity against human IGROV cells after 48 hrs by SRB assay; format: functional; conditions: for CC50: read-out: LC50 (the source's name); outline: as §1
SK-MEL-28 = experiment: Cytotoxicity against human SK-MEL-28 cells after 48 hrs by SRB assay; format: functional, cell-based; conditions: Homo sapiens, SK-MEL-28, 48 h; for GI50: read-out: GI50; for CC50: read-out: LC50 (the source's name); outline: as §1
DU-145 = experiment: Cytotoxicity against human DU145 cells after 48 hrs by SRB assay; format: functional, cell-based; conditions: Homo sapiens, DU-145, 48 h; for CC50: read-out: LC50 (the source's name); outline: as §1
SK-BR-3 = experiment: Cytotoxicity against human SKBR3 cells after 48 hrs by SRB assay; format: functional; conditions: SK-BR-3, 48 h; for CC50: read-out: LC50 (the source's name); outline: as §1
PANC-1 = experiment: Cytotoxicity against human PANC1 cells after 48 hrs by SRB assay; format: functional; conditions: PANC-1, 48 h; for CC50: read-out: LC50 (the source's name); outline: as §1
[4] = Cytotoxicity against human HeLa-APL cells after 48 hrs by SRB assay; format: functional; outline: as §1
[5] = Cytotoxicity against human IGROV-ET cells after 48 hrs by SRB assay; format: functional; conditions: for CC50: read-out: LC50 (the source's name); outline: as §1

Row | Structure (SMILES) | GI50 (LoVo [1]) | TGI (LoVo [1]) | CC50 (LoVo [1]) | GI50 (LoVo [2]) | TGI (LoVo [2]) | CC50 (LoVo [2]) | GI50 (K562) | TGI (K562) | CC50 (K562) | GI50 (HeLa) | TGI (HeLa) | CC50 (HeLa) | CC50 (HT-29) | LC50 (A549) | TGI (A549) | GI50 (A549) | GI50 [3] | GI50 ([3]; read-out: GI50) | CC50 [3] | TGI (SK-MEL-28) | also measured
1 | C/C=C1\NC(=O)[C@H](Cc2ccccc2)NC(=O)[C@@H](C(C)C)NC(=O)[C@@H]([C@H](C)CC)NC(=O)[C@H](NC(=O)[C@H](NC(=O)[C@H](CCCNC(=O)/C=C/CCC)NC(=O)[C@H]2CCCN2C(=O)[C@H](NC(=O)[C@@H](NC(=O)[C@@H](NC(=O)[C@H](NC(=O)CCCC(C)C)C(C)C)[C@@H](C)O)C(C)C)C(C)C)[C@H](C)CC)[C@H](C)OC(=O)[C@H](C(C)C)NC1=O | 140 nM | 116 nM | 96.9 nM | 75.6 nM | 82.4 nM | 90.6 nM | 1240 nM | 1820 nM | 1820 nM | 407 nM | 670 nM | 908 nM | 268 nM | 1090 nM | 1090 nM | 619 nM | 221 nM | 179 nM | 467 nM | 1120 nM | GI50 (HT-29): 126 nM; TGI (HT-29): 103 nM; GI50 (SK-MEL-28): 814 nM; CC50 (SK-MEL-28): 1120 nM; GI50 (DU-145): 876 nM; GI50 (DU-145; read-out: GI50): 661 nM; CC50 (DU-145): 876 nM; GI50 (SK-BR-3): 67.8 nM; GI50 (SK-BR-3; read-out: GI50): 55.7 nM; CC50 (SK-BR-3): 102 nM; GI50 (PANC-1): 1670 nM; TGI (PANC-1): 1670 nM; CC50 (PANC-1): 1670 nM; GI50 [4]: 503 nM; LC50 (concentration giving 50% net cell kill) [4]: 802 nM; TGI [4]: 514 nM; GI50 [5]: 250 nM; GI50 ([5]; read-out: GI50): 205 nM; CC50 [5]: 517 nM
2 | C/C=C1\NC(=O)[C@@H]2C[C@@H]3CCCC[C@@H]3N2C(=O)[C@@H](C(C)C)NC(=O)[C@@H]([C@H](C)CC)NC(=O)[C@H](NC(=O)[C@H](NC(=O)[C@H](CCCN)NC(=O)[C@H]2CCCN2C(=O)[C@H](NC(=O)[C@@H](NC(=O)[C@@H](NC(=O)[C@H](NC(=O)CC[C@@H](C)CC)C(C)C)[C@@H](C)O)C(C)C)C(C)C)[C@H](C)CC)[C@H](C)OC(=O)[C@H](C(C)C)NC1=O | 358 nM | 433 nM | 527 nM | 1210 nM | 1920 nM | 2420 nM | 4750 nM | 4040 nM | 2670 nM | 1560 nM | 1270 nM | 1050 nM | 677 nM | 1070 nM | 1250 nM | 1460 nM | 871 nM | 1820 nM | 582 nM | 1140 nM | GI50 (SK-MEL-28): 1150 nM; CC50 (SK-MEL-28): 1120 nM; TGI (DU-145): 1250 nM; GI50 (DU-145; read-out: GI50): 1460 nM; CC50 (DU-145): 1070 nM; TGI (SK-BR-3): 887 nM; GI50 (SK-BR-3; read-out: GI50): 700 nM; CC50 (SK-BR-3): 138 nM; GI50 (PANC-1): 2580 nM; TGI (PANC-1): 3670 nM; CC50 (PANC-1): 2000 nM; GI50 [4]: 1260 nM; LC50 (concentration giving 50% net cell kill) [4]: 1000 nM; TGI [4]: 1120 nM; GI50 [5]: 827 nM; GI50 ([5]; read-out: GI50): 1590 nM; CC50 [5]: 507 nM
3 | C/C=C1\NC(=O)[C@H](Cc2ccccc2)N(C)C(=O)[C@@H](C(C)C)NC(=O)[C@@H]([C@H](C)CC)NC(=O)[C@H](NC(=O)[C@H](NC(=O)[C@H](CCCN)NC(=O)[C@H]2CCCN2C(=O)[C@H](NC(=O)[C@@H](NC(=O)[C@@H](NC(=O)[C@H](NC(=O)CC[C@@H](C)CC)C(C)C)[C@@H](C)O)C(C)C)C(C)C)[C@H](C)CC)[C@H](C)OC(=O)[C@H](C(C)C)NC1=O | 318 nM | 311 nM | 305 nM | 386 nM | 431 nM | 486 nM | 2140 nM | 1730 nM | 1410 nM | 528 nM | 766 nM | 781 nM | 220 nM | 999 nM | 1130 nM | 1300 nM | 596 nM | 862 nM | 493 nM | 1270 nM | GI50 (HT-29): 274 nM; TGI (HT-29): 236 nM; GI50 (SK-MEL-28): 1350 nM; CC50 (SK-MEL-28): 1190 nM; TGI (DU-145): 1130 nM; GI50 (DU-145; read-out: GI50): 1230 nM; CC50 (DU-145): 1030 nM; TGI (SK-BR-3): 286 nM; GI50 (SK-BR-3; read-out: GI50): 324 nM; CC50 (SK-BR-3): 76.8 nM; GI50 (PANC-1): 1920 nM; TGI (PANC-1): 2100 nM; CC50 (PANC-1): 2000 nM; GI50 [4]: 1110 nM; LC50 (concentration giving 50% net cell kill) [4]: 936 nM; TGI [4]: 1020 nM; GI50 [5]: 642 nM; GI50 ([5]; read-out: GI50): 999 nM; CC50 [5]: 451 nM
